The text below walks through data of paper PMC3131463 (Journal of medicinal chemistry, 2011).

Where “and” joins values, the source holds several entries; their conditions need not be identical. Equal entries are not always repeated.

Series [1] concerns LPS-induced NO production in RAW 264 macrophage cells. Nature of the series: Suppression of LPS-induced NO production in RAW 264.7 macrophage cells. Format: cell-based.
For series [2], the system named is human whole blood. Briefly: Agonism / hemolysis in human whole blood. The format is cell-based. Conditions: up to 1 mM. A digest of the protocol:
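Human whole blood from healthy consenting donors, anticoagulated with lepirudin (final 50 µg/mL), was added to tubes holding test compound or PBS with Ca2+/Mg2+. It was preincubated 5–10 min at 37 °C, then given E. coli 0111:B4 ultra-pure LPS (100 ng/mL) or endotoxin-free PBS and rotated 2 h at 37 °C. EDTA (final 10 mM) was added, and plasma TNF-α, IL-8 and IL-6 were measured by singleplex Bio-plex.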

For series [3], the target named is MARK1 (Homo sapiens, UniProt Q9P0L2). Briefly: KinaseSeeker kinase profiling, MARK1. The format is binding. Conditions: read-out: inhibition of MARK1 (most inhibited kinase).
Series [4] relates to AKT1, CAMK1, DDR2, GSK-3α, MAPK1, MET, PAK1, PDGFRB, PIM1, PKC-γ, PLK4, and SRC. Briefly: KinaseSeeker kinase profiling, panel of 12 kinases. Format: binding. Particulars: at respective RAW264.7 IC50 concentrations (1j 28 µM, 1s 16 µM).
Series [5] has as its target T1, CYP1A2 (Homo sapiens, UniProt P05177).
T1 sequence (P05177 1-516): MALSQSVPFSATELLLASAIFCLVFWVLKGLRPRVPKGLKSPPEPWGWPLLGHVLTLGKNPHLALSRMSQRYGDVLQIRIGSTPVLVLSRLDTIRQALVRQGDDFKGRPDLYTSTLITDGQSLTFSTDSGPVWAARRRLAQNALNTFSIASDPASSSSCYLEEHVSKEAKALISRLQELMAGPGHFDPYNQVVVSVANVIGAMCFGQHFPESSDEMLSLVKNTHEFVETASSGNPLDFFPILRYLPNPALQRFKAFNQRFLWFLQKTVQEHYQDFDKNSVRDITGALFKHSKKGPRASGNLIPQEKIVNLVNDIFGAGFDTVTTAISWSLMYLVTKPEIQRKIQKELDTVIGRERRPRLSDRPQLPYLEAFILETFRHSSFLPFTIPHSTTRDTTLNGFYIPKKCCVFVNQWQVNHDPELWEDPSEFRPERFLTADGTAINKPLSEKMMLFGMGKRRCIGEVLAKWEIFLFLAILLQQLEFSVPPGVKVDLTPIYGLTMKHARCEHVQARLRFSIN
Nature of the series: CYP IC50 in human liver microsomes, CYP1A2. Format: in vitro ADME. A digest of the protocol: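 Test compound was run at eight concentrations (0–100 µM), with α-naphthoflavone as positive control. Protein was precipitated and acetaminophen formation measured by LC-MS/MS. IC50 came from a sigmoidal nonlinear regression fit.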

Series [6] can be described thus: Metabolic stability in human liver S9 fractions. Format: in vitro ADME. In a few lines:
(§1)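 Test compound (1 µM, <0.25% DMSO) was incubated at 37 °C with pooled liver S9 protein (1 mg/mL) and 1 mM each of NADPH, UDPGA, PAPS and GSH. Cofactors were added to start reactions at 0, 10, 20, 30 and 60 min, with testosterone and 7-hydroxycoumarin (20 µM each) as positive controls. Depletion was followed by LC-MS/MS peak-area ratio to internal standard, without a standard curve. CLint = k/P.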

The nature of series [7]: Metabolic stability in rat liver S9 fractions. The format is in vitro ADME. A digest of the protocol:
as §1

Series [8] in a line: Metabolic stability in human liver microsomes. The format is in vitro ADME. In a few lines:
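Test compound (1 µM, <0.25% DMSO) was incubated at 37 °C with human liver microsomal protein (0.5 mg/mL). Cofactors were added to start reactions at 0, 10, 20, 30 and 60 min, with a 5 µM testosterone positive control. NADPH addition was confirmed by fluorimetry. Compound-to-internal-standard peak-area ratio was read by LC-MS/MS without a standard curve. CLint = elimination rate constant / protein concentration.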

The subject of series [9] is MDR1-MDCK monolayer. Briefly: MDR1-MDCK permeability assay. Format: in vitro ADME. Particulars: 5 µM, apical to basolateral and basolateral to apical.
The target of series [10] is PKC-γ (Homo sapiens, UniProt P05129). Nature of the series: KinaseSeeker kinase profiling, PKC-γ. The format is binding. Particulars: read-out: inhibition of PKC-γ (most inhibited kinase).

MARK1, sequence (Q9P0L2 whole entry, species assumed): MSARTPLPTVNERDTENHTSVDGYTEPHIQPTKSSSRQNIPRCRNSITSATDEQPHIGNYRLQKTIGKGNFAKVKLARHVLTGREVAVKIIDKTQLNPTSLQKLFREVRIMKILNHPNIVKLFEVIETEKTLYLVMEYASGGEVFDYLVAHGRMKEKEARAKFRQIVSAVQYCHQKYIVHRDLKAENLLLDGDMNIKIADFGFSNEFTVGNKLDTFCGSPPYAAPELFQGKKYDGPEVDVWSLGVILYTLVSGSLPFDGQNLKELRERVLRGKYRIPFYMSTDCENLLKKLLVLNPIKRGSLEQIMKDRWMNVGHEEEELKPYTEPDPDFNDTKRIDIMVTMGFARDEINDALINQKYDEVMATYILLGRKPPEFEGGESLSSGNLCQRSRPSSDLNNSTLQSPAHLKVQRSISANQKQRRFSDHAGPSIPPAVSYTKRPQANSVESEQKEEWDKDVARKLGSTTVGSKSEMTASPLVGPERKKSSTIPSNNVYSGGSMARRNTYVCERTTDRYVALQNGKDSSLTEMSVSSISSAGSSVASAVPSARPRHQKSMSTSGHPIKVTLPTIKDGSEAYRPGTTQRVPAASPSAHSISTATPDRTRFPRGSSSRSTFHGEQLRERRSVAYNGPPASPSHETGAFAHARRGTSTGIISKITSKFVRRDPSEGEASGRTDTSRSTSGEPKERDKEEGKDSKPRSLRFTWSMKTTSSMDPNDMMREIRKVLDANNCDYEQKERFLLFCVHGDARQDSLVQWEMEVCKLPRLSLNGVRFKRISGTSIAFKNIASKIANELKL

For `Cc1nn(Cc2ccccc2)c(C)c1CN(C)CC(O)COc1ccccc1` (stereo not drawn) [1a, 1-(((1-benzyl-3,5-dimethyl-1H-pyrazol-4-yl)methyl)(methyl)amino)-3-phenoxypropan-2-ol], the “suppression of NO signaling (in words)” value in series [1] was “ineffective at suppressing NO signaling”. Moreover, the “agonistic effects with respect to cytokine release or hemolysis” value in [2] is given as “no agonistic effects”.

For the compound `Cc1nn(Cc2ccccc2Cl)c(C)c1CN(C)CC(O)COc1ccc(Cl)cc1` (stereo not drawn) [1s], the inhibition at 16 µM in [3] worked out at 26.7%. In series [4], the “activity retained by the majority of the kinases” value is > 95% and 95%; the “maximal inhibition of any kinase of the panel” value is reported as ≤ 27%.

`CCOc1ccc(OCC(O)CN(C)Cc2c(C)nn(Cc3ccccc3OC)c2C)cc1` (stereo not drawn) [1g]: the “suppression of NO signaling (in words)” value in series [1] is recorded as “no detectable NO suppression”.

With `CCOc1ccc(OCC(O)CN(C)Cc2c(C)nn(Cc3ccccc3Cl)c2C)cc1` (stereo not drawn) [1j, 1-(((1-(2-chlorobenzyl)-3,5-dimethyl-1H-pyrazol-4-yl)methyl)(methyl)amino)-3-(4-ethoxyphenoxy)propan-2-ol], the 50% inhibitory concentration (IC50) in series [5] is > 100 µM. In series [6], the intrinsic clearance (microsomal CLint) at 1 µM was found to be 300 µL/min/mg. In addition, the intrinsic metabolic clearance (microsomal CLint) in series [7] was > 350 µL/min/mg. Besides, in series [8], the microsomal CLint is > 700 µL/min/mg. Also, in series [4], the “activity retained by the majority of the kinases” value was > 95% and the “maximal inhibition of any kinase of the panel” value is on record as ≤ 27%. Besides, the “agonistic effects with respect to cytokine release or hemolysis” value in [2] is listed as “no agonistic effects”. Moreover, the “brain-blood barrier permeability classification” value in series [9] was “high”. Besides, the inhibition at 28 µM in series [10] is 22.4%.
